From ChEMBL document CHEMBL1148953, “Activity-guided fractionation of the leaves of Ormosia sumatrana using a proteasome inhibition assay” (J Nat Prod, 2004)
The source made the active and inactive calls. The rule behind the calls is not given here.

How the values were obtained:
Col2 = test: In vivo cytotoxicity against human Col2 cells by hollow fiber assay; format: functional
HL-60 [1] = test: (§1) Inhibition of human HL60 cells-derived chymotrypsin-like proteasome activity; format: subcellular
In short: (§2)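 Proteasome-enriched fraction from HL-60 cells, prepared by 100 000g spin, then 5% and 12% PEG (w/v) fractionation and 2-fold dilution in 10 mM Tris-EDTA pH 7.5. Fraction at final 50 µg/mL in 155 mM Tris, 10 mM EDTA, pH 7.4. Preincubated with inhibitor 30 min at room temperature, then 10 µM Suc-LLVY-AMC for 1 h. Free AMC read at ex 360/em 460 nm. IC50 reported.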

KB = test: In vivo cytotoxicity against human KB cells by hollow fiber assay; format: functional
[2] = In vivo cytotoxicity against human RPE1 cells expressing human telomerase reverse transcriptase by hollow fiber assay; format: functional, TERT-RPE1
[3] = as §1; format: subcellular; conditions: hl-60; in short: as §2
HL-60 [4] = test: Inhibition of human HL60 cells-derived chymotrypsin-like proteasome activity at 28 uM; format: subcellular

Row | Structure (SMILES) | ED50 (Col2) [µg/mL] | Activity (HL-60 [1]) | ED50 (KB) [µg/mL] | ED50 [2] [µg/mL] | IC50 [3] [µM] | inhibition (HL-60 [4]) [%]
1 | CCCCCCCCCCCCCCCCCCCCCC[C@@H](OC(C)=O)C(=O)OC | >5 | inactive | >5 | >5 | – | –
2 | CCCCCCCC/C=C\CCCC[C@@H](OC(C)=O)[C@@H](OC(C)=O)[C@H](COC(C)=O)NC(C)=O | >5 | inactive | >5 | >5 | – | –
3 | CCCCCCCC/C=C\CCCC[C@@H](O)[C@@H](O)C(CO[C@@H]1O[C@H](CO)[C@@H](O)[C@H](O)[C@H]1O)NC(=O)[C@@H](O)CCCCCCCCCCCCCCCCCCCCCC (stereo not given in full) [SUMATRANOSIDE] | – | – | – | – | 30 | –
4 | O=C(/C=C/c1ccccc1)O[C@@H]1Cc2c(O)cc3c(c2O[C@@H]1c1ccc(O)c(O)c1)[C@H]1c2c(O)cc(O)cc2O[C@@](c2ccc(O)c(O)c2)(O3)[C@@H]1O | – | – | – | – | – | < 10
